Screening data deposited in PubChem BioAssay by Johns Hopkins Ion Channel Center.
This is a sample that favours compounds with a hit; in the whole collection about 2.9% have one here.
TRPC6 inhibitor: blocks the mouse TRPC6 cation channel | HEK293-TRPC6, membrane potential dye, ACh-evoked depolarization; stronger effect = lower value | B-score at 10 µM | 310,000 compounds, 1.1% hits;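 active = B-score under library mean minus 3 SD, initial fluorescence not abnormally high, positive integrated signal ratio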;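 note: B-score derived from integrated fluorescence ratio over the kinetic read; more negative B-score means stronger inhibition of depolarization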
TRPC4 block: TRPC4 (mouse) channel inhibition | Q9QUQ5 | HEK293 TRPC4beta/mu-opioid, DAMGO-evoked Fluo4 calcium flux; stronger effect = lower value | 300,000 compounds, 0.39% hits | AID 2247 | B-score at 10 µM;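 active = B-score over 3 SD under the library average, no early fluorescence shift, positive overall ratio signal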
Target sequence (Q9QUQ5 whole entry, looked up): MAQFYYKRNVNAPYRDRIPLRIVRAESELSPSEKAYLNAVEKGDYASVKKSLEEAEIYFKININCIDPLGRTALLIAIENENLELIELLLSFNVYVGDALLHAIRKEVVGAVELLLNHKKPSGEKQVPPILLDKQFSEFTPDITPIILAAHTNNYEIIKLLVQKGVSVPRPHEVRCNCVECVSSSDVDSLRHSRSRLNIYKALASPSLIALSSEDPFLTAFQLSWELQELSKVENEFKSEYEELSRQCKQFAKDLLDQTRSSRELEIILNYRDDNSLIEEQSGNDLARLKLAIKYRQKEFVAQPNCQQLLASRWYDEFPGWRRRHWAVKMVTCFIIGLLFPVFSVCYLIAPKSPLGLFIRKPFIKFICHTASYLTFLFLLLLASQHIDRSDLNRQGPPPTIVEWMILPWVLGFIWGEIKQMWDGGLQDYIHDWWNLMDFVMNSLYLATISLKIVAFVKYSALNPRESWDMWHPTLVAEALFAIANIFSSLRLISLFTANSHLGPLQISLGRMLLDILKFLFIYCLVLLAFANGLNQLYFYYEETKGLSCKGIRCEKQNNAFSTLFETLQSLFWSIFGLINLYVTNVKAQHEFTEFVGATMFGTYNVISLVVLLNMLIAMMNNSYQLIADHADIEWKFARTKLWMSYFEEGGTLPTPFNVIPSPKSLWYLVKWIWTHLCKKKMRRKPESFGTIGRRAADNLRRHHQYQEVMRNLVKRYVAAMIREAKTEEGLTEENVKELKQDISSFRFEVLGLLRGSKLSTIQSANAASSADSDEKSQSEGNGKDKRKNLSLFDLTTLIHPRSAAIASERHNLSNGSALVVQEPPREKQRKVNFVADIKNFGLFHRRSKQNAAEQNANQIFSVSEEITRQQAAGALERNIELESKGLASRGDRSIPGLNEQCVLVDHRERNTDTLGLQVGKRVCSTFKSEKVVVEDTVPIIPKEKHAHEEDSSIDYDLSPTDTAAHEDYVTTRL
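test system = HEK293 cells with stable TRPC4beta plus mu-opioid receptor expression | detection = Fluo4 Ca2+ flux fluorescence | read-out = integrated fluorescence ratio relative to baseline, converted to per-well B score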
TRPC6 act: activators of mouse TRPC6 channel; Q61143; HEK293-TRPC6 membrane potential dye fluorescence; stronger effect = higher value; B-score at 10 µM; 310,000 compounds, 0.13% hits;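 active = B-score of the integrated fluorescence ratio above library mean plus 3 SD, and starting fluorescence ratio within library mean plus 5 SD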;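 note: higher score means more depolarization so channel activation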
TRPC4 PAM: TRPC4 (mouse) allosteric potentiation; HEK293 TRPC4beta/mu-opioid, DAMGO EC20, Fluo-4 Ca2+ flux; stronger effect = higher value; B-score at 10 µM; 310,000 compounds, 0.42% hits;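 active = B-score of calcium response area above 5 SD of library B-scores, with initial fluorescence ratio within 5 SD of library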;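 note: B-score of integrated fluorescence ratio over time as area under calcium response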
TRPC4 agonist: TRPC4 (mouse) channel activation | 310,000 compounds, 0.49% hits | B-score at 10 µM | Q9QUQ5 | HEK293 TRPC4beta/mu-opioid, Fluo4 calcium fluorescence; stronger effect = higher value;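 active = B-score above 5 SD of library B-scores, and initial fluorescence ratio not above library mean plus 5 SD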;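 note: positive B-score marks a calcium rise read as TRPC4 activation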
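System – HEK293 cells stably co-expressing mouse TRPC4beta and mu-opioid receptor · Signal – Fluo4 calcium-sensitive dye fluorescence, kinetic, 1 Hz baseline · Benchmarks – buffer (low) and maximal DAMGO (high) · Read-out – B score of integrated fluorescence ratio per well · Incubation – dye loading 45 min room temperature, 110 s kinetic read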
Kir21 block: Kir2.1 (mouse) channel inhibition; HEK293-Kir2.1, FluxOR thallium flux fluorescence; stronger effect = lower value; B-score at 10 µM; 310,000 compounds, 0.85% hits; AID 1672; P35561;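 active = fluorescence ratio B-score at or below minus 3 SD of library scores, with starting-brightness B-score within 2 SD, cut at about -4.2 in these data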;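 note: channel flux triggered by added potassium and thallium sulfate stimulus; B-score of peak minus minimum fluorescence over baseline after thallium stimulus; more negative B-score means stronger Kir2.1 block with less thallium influx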
TRPC4 sel inh 2: second selectivity test of TRPC6 inhibitors: effect on mouse TRPC4; shares compounds with TRPC6 inhibitor; HEK293 TRPC4/MOR, membrane potential dye fluorescence; channel activated by saturating DAMGO dose; inhibition, % at 10 µM; 920 compounds, 42% hits; AID 2776;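 active = compounds whose fluorescence signal differed from control wells by over 3 SD, either direction, in both duplicate plates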
TRPC4 spec: selectivity of TRPC6 inhibitors: effect on mouse TRPC4; shares compounds with TRPC6 inhibitor; HEK293 TRPC4/mu-opioid, membrane potential fluorescence; activity change, negative = inhibition, % at 10 µM; 920 compounds, 61% hits; AID 2777;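 active = rise or fall in signal beyond 3 SD of buffer-only wells in both replicate plates, either sign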;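 note: integrated kinetic ratio of fluorescence range over baseline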
HEK293 MPD ctr 2-1: second check of TRPC6 inhibitor effects in parental HEK293 cells; shares compounds with TRPC6 inhibitor; parental HEK293 membrane potential dye fluorescence; maximal acetylcholine challenge after compound addition; signal change vs control, % at 10 µM; 920 compounds, 31% hits; AID 2779;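 active = membrane potential signal moving either way by over 3 SD of the maximum-effect control, in both duplicate plates, meaning non-specific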
HEK293 MPD ctr-1: parental HEK293 nonspecific activity of TRPC6 inhibitors; shares compounds with TRPC6 inhibitor; parental HEK293 membrane potential dye fluorescence; membrane potential signal change, % at 10 µM; 920 compounds, 60% hits;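 active = membrane potential signal shifting up or down by more than 3 SD of buffer-only wells, on both duplicate plates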
HEK293 MPD ctr-2: counter-screen for TRPC6 modulators: effect in parental HEK293 cells; shares compounds with TRPC6 inhibitor; membrane potential dye fluorescence; membrane potential signal change, % at 10 µM; 2,400 compounds, 51% hits;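 active = membrane potential signal moves up or down beyond 5 SD from buffer-only wells, on both duplicate plates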
HEK293 MPD ctr 2-2: parental HEK293 nonspecific activity of TRPC6 modulators, second screen. membrane potential dye fluorescence; after compound, maximal acetylcholine stimulation. inhibition, % at 10 µM. 2,400 compounds, 14% hits. shares compounds with TRPC6 inhibitor;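 active = membrane potential signal drops by more than 5 SD from the mean control signal, in both duplicate plates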;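 note: plate controls were acetylcholine ECmax control wells for no effect and buffer only wells for full effect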
TRPC4 ctr mod: tests whether TRPC6 modulators also affect mouse TRPC4; shares compounds with TRPC6 inhibitor; HEK293 TRPC4/mu-opioid, membrane potential fluorescence; percent change from control (negative = decrease, positive = increase), % at 10 µM; 2,400 compounds, 69% hits;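 active = membrane potential signal moved up or down beyond 5 SD of buffer control wells, in both duplicate plates, actives on both sides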;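 note: plate controls were assay buffer wells for no effect and DAMGO maximal-effect wells for full effect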
TRPC4/MOR inh 2: mouse TRPC4 off-target activity of TRPC6 modulators, second screen | shares compounds with TRPC6 inhibitor | HEK293 TRPC4/mu-opioid, membrane potential dye fluorescence; stimulated with maximal-effect DAMGO | inhibition, % at 10 µM | 2,400 compounds, 55% hits | AID 488928;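 active = drop in membrane potential signal beyond 5 SD of the control wells in both duplicate plates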;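 note: TRPC4 counter screen for TRPC6 hits run under conditions tuned for TRPC6 not TRPC4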
TRPC6 inh conf: mouse TRPC6 inhibitor confirmation | shares compounds with TRPC6 inhibitor | HEK293-TRPC6, membrane potential dye, ACh-evoked depolarization | inhibition, % at 10 µM | 3,300 compounds, 43% hits | AID 488960;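 active = fluorescence ratio falls more than 5 SD below the full-stimulation control mean, in both duplicate runs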;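 note: integrated fluorescence ratio of peak minus minimum over baseline after agonist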
TRPC6 act conf: mouse TRPC6 activator confirmation; shares compounds with TRPC6 inhibitor; HEK293-TRPC6 membrane potential dye fluorescence, FDSS; activation, % at 10 µM; 2,800 compounds, 11% hits; AID 488961;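 active = ratio signal rise beyond 5 SD above unstimulated control wells' mean, seen in both duplicate runs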;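 note: plate controls were buffer EC0 wells for no effect and acetylcholine ECmax response for full effect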
* marks the source's active call; other numbers are inactive results; i = inactive; / = no result shown.

SMILES | TRPC6 inhibitor | TRPC4 block | TRPC6 act | TRPC4 PAM | TRPC4 agonist | Kir21 block | HEK293 MPD ctr-2 | HEK293 MPD ctr 2-2 | TRPC4 ctr mod | TRPC4/MOR inh 2 | TRPC6 inh conf | TRPC6 act conf | others
CN(C)C/C=C/C(O)(c1ccccc1)c1ccccc1 | -7.6* | i | i | i | i | 0.19 | / | / | / | / | 61%* | i | TRPC4 sel inh 2=i;TRPC4 spec=i;HEK293 MPD ctr 2-1=i;HEK293 MPD ctr-1=1.3%*
CN(C)CCCN(C(=O)c1ccc(C(=O)c2ccccc2)cc1)c1nc2c(F)cccc2s1 | -6.2* | i | i | i | i | -2.5 | i | i | i | 82%* | 60%* | i
CCOC(=O)c1c(CSc2ccccc2)n(C)c2cc(Br)c(O)c(CN(C)C)c12 | -5.9* | i | i | i | i | -1.2 | i | i | i | 56%* | 44%* | i
COc1cc(OC)c(OC)cc1CNCCSc1nnnn1C | i | i | i | i | i | -1.1 | / | / | / | / | / | /
CCN(Cc1ccc(OC)c(COC)c1)CC1CCCN(CCc2cccc(F)c2)C1 (stereo unspecified) | i | i | i | i | i | -0.63 | / | / | / | / | / | /
CC(C)CCNC(=O)COC(=O)c1cc(Br)c(Br)s1 | i | i | i | i | i | 0.67 | / | / | / | / | / | /
CCCCCc1cc(O)c2c(C)cc(=O)oc2c1 | i | i | i | i | i | -0.48 | / | / | / | / | / | /
S=c1[nH]nc(Cc2ccccc2)n1Cc1ccco1 | -8.3* | i | i | i | i | 0.59 | / | / | / | / | 65%* | i | TRPC4 sel inh 2=i;TRPC4 spec=i;HEK293 MPD ctr 2-1=14%*;HEK293 MPD ctr-1=i
COc1cc2c(cc1OC)C1(Nc3c-2c(Cc2ccccc2)nn3-c2ccccc2)C(=O)Nc2ccccc21 (stereo unspecified) | -6.8* | i | i | i | i | 1.7 | / | / | / | / | i | i | TRPC4 sel inh 2=i;TRPC4 spec=-9.5%*;HEK293 MPD ctr 2-1=i;HEK293 MPD ctr-1=i
Cc1nc(N2CCN(C)CC2)c2sc(=S)n(C)c2n1 | -5.2* | i | i | i | i | 1.2 | -158%* | i | -25%* | i | i | i
C/C(=N\Nc1ccc2nncn2n1)c1ccccn1 | -7.4* | i | i | i | i | -0.52 | / | / | / | / | 84%* | i | TRPC4 sel inh 2=71%*;TRPC4 spec=-36%*;HEK293 MPD ctr 2-1=i;HEK293 MPD ctr-1=-522%*
